A selection: hits, their analogues and other compounds. The true share with any hit is near 1.2%.
ZTA counter: counter-screen for EBNA-1 inhibitors: inhibitors of Epstein-Barr virus ZTA; P03206; ZTA-DNA binding, fluorescence polarization; inhibition, % at 11 µM; 0.15% of 320,000 active; AID 2234; in the data active = inhibition above about 33%
Target sequence (P03206 whole entry, looked up): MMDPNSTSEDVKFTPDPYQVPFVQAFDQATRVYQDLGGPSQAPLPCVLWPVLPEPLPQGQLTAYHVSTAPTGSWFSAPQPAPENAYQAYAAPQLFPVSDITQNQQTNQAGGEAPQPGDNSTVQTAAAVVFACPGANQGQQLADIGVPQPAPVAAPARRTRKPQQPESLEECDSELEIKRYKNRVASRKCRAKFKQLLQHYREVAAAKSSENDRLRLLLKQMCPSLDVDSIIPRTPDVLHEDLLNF
HCV NS3 hel inh: inhibitors of HCV NS3 helicase, primary screen, biochemical, Cy5 molecular beacon fluorescence; NS3 helicase DNA unwinding; Hepatitis C virus NS3 helicase; AID 1800, 2009; inhibition, % at 10.9 µM; 0.56% of 290,000 active;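 active = inhibition above the mean of all tested compounds plus 3 SD, set per campaign, cut at about 35% in these data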;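 note: 0% = DMSO wells and 100% = thioflavine S control wells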
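System: HCV NS3 helicase fragment; control set: DMSO and thioflavine S; technique: Cy5 fluorescence at 0 and 60 min, beacon hairpin quenching; reagent: beacon DNA duplex substrate plus ATP; replicates: singlicate; schedule: 1 h reaction at 25 °C, ATP-initiated; medium: MOPS buffer pH 6.5 with MgCl2, DTT, Tween20, BSA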
EBNA-1 inhibitor: EBNA-1 DNA-binding inhibitors, primary screen, biochemical, fluorescence polarization; AID 1950, 2009; inhibition, % at 14.8 µM; 0.34% of 300,000 active; in the data active = inhibition above about 28%
core dimer inh: inhibitors of HCV core protein dimerization, primary screen, biochemical, TR-FRET, high-throughput; TR-FRET GST/Flag-core106 dimerization, 1536-well; inhibition, % at 5 µM; 0.33% of 300,000 active;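 active = inhibition above the mean of all tested compounds plus 3 SD, set per screening campaign, cut at about 45% in these data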
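assay system = GST-tagged and Flag-tagged HCV core protein residues 1-106 | controls = unlabelled core106 and no-GST-core106 wells | incubation = compound-protein-antibody incubation 4 h at 22.5 °C | probe or stimulus = Eu donor and XL665 acceptor anti-tag antibodies | read-out = % inhibition based on acceptor/donor emission ratio | signal = TR-FRET 671 and 617 nm emission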
Zta DNA confirm: EBV Zta binding to ZRE DNA, inhibitors, confirmation, biochemical, fluorescence polarization, triplicate; AID 2361, 2010; shares compounds with ZTA counter; inhibition, % at 11.1 µM; 30% of 320 active;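 active = mean inhibition across triplicate runs above the hit threshold derived for the original primary screen, cut at about 33% in these data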;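 note: 0% = Zta with DMSO and 100% = wells lacking Zta protein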
EBNA-1 counter: EBNA-1 DNA-binding inhibition, counter-screen for ZTA inhibitor project, biochemical, fluorescence polarization; shares compounds with ZTA counter; inhibition, % at 14.8 µM; 320 tested, under 10 active; call rule not given here
Numbers without * were called inactive; · = no result shown; + = active, no number.

SMILES	ZTA counter	HCV NS3 hel inh	EBNA-1 inhibitor	core dimer inh	Zta DNA confirm	EBNA-1 counter
C#CCOCCOCCOCCNc1nc(N2CCN(C(=O)CCCCCCCCCCNC(=O)[C@H]([C@@H](C)CC)n3cc(CCCCN=C(N)N)nn3)CC2)nc(N2CCN(C(=O)CCCCCCCCCCNC(=O)[C@@H]([C@H](C)O)n3cc(C)nn3)CC2)n1	68*	·	4	4	61*	1
C#CCOCCOCCOCCNc1nc(N2CCN(C(=O)CCCCCCCCCCNC(=O)[C@H](CCCCN)n3cc(C)nn3)CC2)nc(N2CCN(C(=O)CCCCCCCCCCNC(=O)[C@@H]([C@H](C)O)n3cc(C)nn3)CC2)n1	40*	·	12	-2	3	2
Cc1ccn2c(=O)c(C(=O)NC3CCCCC3C)c(O)nc2c1 (stereo not drawn)	-17	·	-9	-2	·	·
O=C(Nc1cc(Cl)ccc1Cl)c1cc(-c2ccco2)on1	-2	13	-6	24	·	·
CCCC(=O)Nc1ccc2oc(-c3cccnc3)nc2c1	45*	-4	-7	3	2	-5
O=C1C=C(c2ccccc2)C[C@H](c2cccs2)[C@H]1n1nnc([N+](=O)[O-])n1	-8	5	2	42	·	·
CC[N+]1(C)[C@@H]2CC[C@H]1CC(OC(=O)[C@H]1CCC(C(=O)OC3C[C@H]4CC[C@@H](C3)[N+]4(C)CC)(c3ccccc3)c3ccccc31)C2 (stereo partly drawn)	6	·	1	4	·	·
COc1cc2c(cc1OC)CN(C(=O)c1cc(S(=O)(=O)N3CCOCC3)ccc1C)CC2	-14	·	-10	-3	·	·
c1coc(-c2nnc(-c3ccco3)nn2)c1	37*	35	5	21	33*	-8
COc1ccc(Nc2nc(C)nc3c2oc2ccccc23)c(OC)c1	39*	-14	0	-8	23	-4
O=C(COc1ccc(S(=O)(=O)NC2CCCCC2)cc1Cl)NCC1CCCO1 (stereo not drawn)	152*	3	4	-4	12	0
CCCC(C(=O)Nc1ccc(S(=O)(=O)N2CCCC2)cc1)c1ccccc1 (stereo not drawn)	21	·	-3	4	·	·
O=C(O)/C(=C\c1ccc2ccccc2c1)c1cccc2ccccc12	36*	·	8	11	2	8
COc1cccc(CN(C)C(=O)CCN(c2ccccc2)S(=O)(=O)c2ccc(C)cc2)c1OC	-4	·	-1	1	·	·
CCOc1ccc2nc(N3CCOCC3)nc(C)c2c1	15	0	3	1	·	·
Cn1cc([N+](=O)[O-])c(C(=O)NC2CCCC2)n1	·	2	·	·	·	·
COc1cccc(=O)c2c(C)n(-c3ccc(C(=O)O)cc3)c(C)c12	46*	15	16	-1	-8	-4
O=C(NC(NCc1cccnc1)C(Cl)(Cl)Cl)c1cccc2ccccc12 (stereo not drawn)	6	-3	-3	4	·	·
CN(C)C(CNC(=O)CSc1nc2sc3c(c2c(=O)n1C)CCCC3)c1ccccc1 (stereo not drawn)	5	·	·	·	·	·
COc1ccc(NC(=O)CCN2CCCC(C)C2)cc1 (stereo not drawn)	52*	4	5	0	1	-10
COc1ccc(CCC(=O)Nc2ccc3c(c2)OCCO3)cc1	55*	4	27	4	12	3
COc1cc(C#Cc2c(-c3cncn3C)n(C)c3ccc(-c4cnc(OC)nc4)cc23)cc(OC)c1	38*	·	·	·	5	-2
O=c1[nH]c(Nc2ccccc2)cc2cc(Br)ccc12	41*	·	-6	42	2	-5
O=C(c1ccc(S(=O)(=O)Cc2ccccc2F)c([N+](=O)[O-])c1)N1CCCCCC1	2	-4	2	1	·	·
CCOc1ccc(S(=O)(=O)NCCC(=O)N2CC=C(c3ccccc3)CC2)cc1	12	·	·	·	·	·
SMILES	ZTA counter	HCV NS3 hel inh	EBNA-1 inhibitor	core dimer inh	Zta DNA confirm	EBNA-1 counter
COc1cc([C@@H]2c3cc4c(cc3[C@H](O)[C@H]3COC(=O)[C@H]23)OCO4)cc(OC)c1OC	-12	-3	5	-1	·	·
COc1ccc(-c2[nH]ncc2CN2CCC(C(=O)c3ccc(F)cc3)CC2)cc1	-5	-10	-7	-2	·	·
NS(=O)(=O)c1ccc(NC(=O)c2cccc(N3C(=O)c4ccccc4C3=O)c2)cc1	61*	-59	-2	16	58*	-1
CN(C)S(=O)(=O)c1ccc(C(=O)Nc2nc(-c3cccs3)cs2)cc1	4	8	15	3	·	·
O=C(/C=C/c1ccco1)NC(=S)Nc1ccc(C(=O)O)cc1	54*	30	-11	-9	38*	1
CCn1c(CSc2nnc(-c3ccncc3)n2CCOC)nc2cc(C(=O)O)ccc21	37*	4	5	3	30	17
